Assay [1] is filed under the species Ovis aries. Briefly: Displacement of [3H]-SCH23390 from dopamine D1 receptor in lamb brain striatum membranes at 25 uM. It counts as cell membranes. The following applies: Membrane. The gist of the method: (§1)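 Lamb striatal membranes (0.5 mg prot/mL) in 50 mM Tris-HCl pH 7.4 with 10 mM MgCl2 were incubated 2 h at 22 C. Radioligand was 0.9 nM [3H]-SCH23390 (D1) or 0.7 nM [3H]-YM09151-2 (D2). Screens used 25 μM compound; competition used increasing concentrations. Nonspecific binding was taken with 10 μM SCH23390 (D1) or raclopride (D2). Bound ligand was filtered and counted. KD values came from a two-state dimer receptor model fit.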
(In a radioligand displacement assay an active substance lowers the binding of a labelled ligand.)

For assay [2], the species on record is Ovis aries. Briefly: Displacement of [3H]-YM09151-2 from dopamine D2 receptor in lamb brain striatum membranes at 25 uM. The assay is classed as cell membranes. The following applies: Membrane. The gist of the method:
as §1

Assay [3] has as its target T1, Adenosine receptor A1 (Homo sapiens) (UniProt P30542).
T1 sequence (whole entry): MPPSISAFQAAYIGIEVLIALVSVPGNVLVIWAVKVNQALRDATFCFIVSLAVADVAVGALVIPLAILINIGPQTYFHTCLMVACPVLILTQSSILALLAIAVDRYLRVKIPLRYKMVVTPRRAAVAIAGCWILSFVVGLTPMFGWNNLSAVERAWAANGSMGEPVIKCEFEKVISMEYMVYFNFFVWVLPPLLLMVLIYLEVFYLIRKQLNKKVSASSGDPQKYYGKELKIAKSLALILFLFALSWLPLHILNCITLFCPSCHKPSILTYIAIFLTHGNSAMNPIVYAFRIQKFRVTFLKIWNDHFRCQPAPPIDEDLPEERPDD
Briefly: Displacement of [3H]-R-PIA from adenosine A1 receptor at 25 uM. The gist of the method:
(§2)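 Membranes were incubated with 25 μM compound for 2 h at 22 C in 50 mM Tris-HCl pH 7.4 with 10 mM MgCl2 and 0.2 U/mL ADA. Radioligand was 1.0 nM [3H]-R-PIA (A1) or 1.6 nM [3H]ZM241385 (A2A). Nonspecific binding was taken with 10 μM DPCPX (A1) or ZM241385 (A2A). Separation was by GF/C filtration, then scintillation counting.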

The target in assay [4] is Adenosine receptor A2a (Homo sapiens) (UniProt P29274). Put plainly: Displacement of [3H]-ZM241385 from adenosine A2A receptor at 25 uM. The gist of the method:
as §2

Assay [5] is described as follows: Displacement of [3H]-YM09151-2 from dopamine D2 receptor high binding affinity site in lamb brain striatum membranes at 25 uM. It counts as cell membranes, Ovis aries, Membrane. In short, it runs like this: as §1
Assay [6] in a line: Displacement of [3H]-SCH23390 from dopamine D1 receptor low binding affinity site in lamb brain striatum membranes at 25 uM. The assay is classed as cell membranes, Ovis aries, Membrane. In short, it runs like this: as §1
A short description of assay [7]: Displacement of [3H]-YM09151-2 from dopamine D2 receptor low binding affinity site in lamb brain striatum membranes at 25 uM. It counts as cell membranes, Ovis aries, Membrane. In short, it runs like this:
as §1

The nature of assay [8]: Displacement of [3H]-SCH23390 from dopamine D1 receptor high binding affinity site in lamb brain striatum membranes at 25 uM. The assay is classed as cell membranes, Ovis aries, Membrane. In short, it runs like this:
as §1

The source made the active and inactive calls. No cut-off for these calls is given here. Bounds are passed on as bounds.

Chain of Adenosine receptor A2a (Homo sapiens) (P29274 whole entry): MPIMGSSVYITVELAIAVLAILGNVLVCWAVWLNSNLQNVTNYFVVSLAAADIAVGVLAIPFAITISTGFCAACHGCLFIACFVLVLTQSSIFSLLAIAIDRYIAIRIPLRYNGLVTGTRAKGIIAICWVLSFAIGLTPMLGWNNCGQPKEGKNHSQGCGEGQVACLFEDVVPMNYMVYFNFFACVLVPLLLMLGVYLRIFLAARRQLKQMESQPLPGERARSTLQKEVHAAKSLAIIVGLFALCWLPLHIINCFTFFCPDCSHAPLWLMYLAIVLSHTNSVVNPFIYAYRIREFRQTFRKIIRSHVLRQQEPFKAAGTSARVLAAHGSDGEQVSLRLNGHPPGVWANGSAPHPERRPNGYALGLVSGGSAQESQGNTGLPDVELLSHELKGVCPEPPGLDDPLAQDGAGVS

Regarding `CC(=O)N[C@@H](CCC(=O)NCCNC(=O)[C@@H]1CCCN1C(=O)[C@H](Cc1ccc([N+](=O)[O-])cc1)NC(=O)[C@@H](NC(=O)[C@@H]1C=C2c3cccc4[nH]cc(c34)C[C@H]2N(C)C1)C(C)C)C(N)=O`, the outcome in the assay listed under Ovis aries [1] and in the assay filed under Ovis aries [2] was Active.
With `CC(=O)N[C@@H](CCC(=O)Nc1ccc(-c2ccc(NC(=O)C3CCCN(C(=O)[C@H](Cc4ccc(F)cc4)NC(=O)[C@H](Cc4ccc([N+](=O)[O-])cc4)NC(=O)[C@@H]4C=C5c6cccc7[nH]cc(c67)C[C@H]5N(C)C4)C3)cc2)cc1)C(N)=O` (stereo not given in full), in the assay listed under Ovis aries [2], the outcome was Active.
Still for that read-out and setting: the same measure for `CC(=O)N[C@@H](CCC(=O)Nc1ccc(Sc2ccc(NC(=O)C3CCCN(C(=O)[C@H](Cc4ccc(F)cc4)NC(=O)[C@H](Cc4ccc([N+](=O)[O-])cc4)NC(=O)[C@@H]4C=C5c6cccc7[nH]cc(c67)C[C@H]5N(C)C4)C3)cc2)cc1)C(N)=O` (stereo not given in full): “Active”.
Consider `CC(=O)N[C@@H](CCCCNC(=O)CCCCCNC(=O)[C@@H]1CCCN1C(=O)[C@H](Cc1ccc([N+](=O)[O-])cc1)NC(=O)[C@@H](NC(=O)[C@@H]1C=C2c3cccc4[nH]cc(c34)C[C@H]2N(C)C1)C(C)C)C(N)=O`, for which the outcome (in assay [3]; in the assay listed under Ovis aries [1]) was Active.
With `CC(=O)N[C@@H](CCCCNC(=O)[C@@H](CCCCNC(=O)[C@@H]1CCCN1C(=O)[C@H](Cc1ccc([N+](=O)[O-])cc1)NC(=O)[C@@H](NC(=O)[C@@H]1C=C2c3cccc4[nH]cc(c34)C[C@H]2N(C)C1)C(C)C)NC(C)=O)C(N)=O`, the outcome (in assay [4]; in assay [3]; in the assay listed under Ovis aries [1]) was Active.
Consider `CC(=O)N[C@@H](CCCCNC(=O)CCCCCNC(=O)C1CCCN(C(=O)[C@H](Cc2ccc(F)cc2)NC(=O)[C@H](Cc2ccc([N+](=O)[O-])cc2)NC(=O)[C@@H]2C=C3c4cccc5[nH]cc(c45)C[C@H]3N(C)C2)C1)C(N)=O` (stereo not given in full), for which the outcome in assay [4] and in assay [3] was Active.
In the case of `CC(=O)N[C@@H](CCCCNC(=O)CCCC(=O)NCCNC(=O)C1CCCN(C(=O)[C@H](Cc2ccc(F)cc2)NC(=O)[C@H](Cc2ccc([N+](=O)[O-])cc2)NC(=O)[C@@H]2C=C3c4cccc5[nH]cc(c45)C[C@H]3N(C)C2)C1)C(N)=O` (stereo not given in full), the result in the assay listed under Ovis aries [2] was Active.
With `CC(=O)N[C@@H](CCCCNC(=O)c1ccc(C(=O)c2ccc(C(=O)NCCNC(=O)C3CCCN(C(=O)[C@H](Cc4ccc(F)cc4)NC(=O)[C@H](Cc4ccc([N+](=O)[O-])cc4)NC(=O)[C@@H]4C=C5c6cccc7[nH]cc(c67)C[C@H]5N(C)C4)C3)cc2)cc1)C(N)=O` (stereo not given in full), the result in the assay filed under Ovis aries [2] was Active.
Same read-out and setting: the same measure for `CC(=O)N[C@@H](CCCCNC(=O)c1ccc(-c2ccc(C(=O)NCCNC(=O)C3CCCN(C(=O)[C@H](Cc4ccc(F)cc4)NC(=O)[C@H](Cc4ccc([N+](=O)[O-])cc4)NC(=O)[C@@H]4C=C5c6cccc7[nH]cc(c67)C[C@H]5N(C)C4)C3)cc2)cc1)C(N)=O` (stereo not given in full): “Active”; for `CC(=O)N[C@@H](CCC(=O)Nc1ccc(-c2ccc(NC(=O)[C@@H]3CCCN3C(=O)[C@H](Cc3ccc([N+](=O)[O-])cc3)NC(=O)[C@@H](NC(=O)[C@@H]3C=C4c5cccc6[nH]cc(c56)C[C@H]4N(C)C3)C(C)C)cc2)cc1)C(N)=O`: “Active”.
On to `CC(=O)N[C@@H](CCCCNC(=O)[C@@H]1CCCN1C(=O)[C@H](Cc1ccc([N+](=O)[O-])cc1)NC(=O)[C@@H](NC(=O)[C@@H]1C=C2c3cccc4[nH]cc(c34)C[C@H]2N(C)C1)C(C)C)C(N)=O`, for which the result in the assay filed under Ovis aries [1] and in the assay filed under Ovis aries [2] was Active.
As for `CC(=O)N[C@@H](CCCCNC(=O)C1CCCN(C(=O)[C@H](Cc2ccc(F)cc2)NC(=O)[C@H](Cc2ccc([N+](=O)[O-])cc2)NC(=O)[C@@H]2C=C3c4cccc5[nH]cc(c45)C[C@H]3N(C)C2)C1)C(N)=O` (stereo not given in full), the result in the assay listed under Ovis aries [2] was Active.
Usually Kd stands for the concentration at which binding is half-saturated. As to `CC(=O)N[C@@H](CCCCNC(=O)[C@@H]1CCCN1C(=O)[C@H](Cc1ccc([N+](=O)[O-])cc1)NC(=O)[C@@H](NC(=O)[C@@H]1C=C2c3cccc4[nH]cc(c34)C[C@H]2N(C)C1)C(C)C)C(=O)NCCCC[C@H](NC(=O)CCCC[C@H]1SC[C@H]2NC(=O)N[C@H]21)C(N)=O`, the Kd in assay [5] was 2000 nM; in assay [6] it was > 50000 nM; in assay [7], 23000 nM; in assay [8] it was 2100 nM.
On to `CC(=O)N[C@@H](CCC(=O)NCCCCCCNC(=O)[C@@H]1CCCN1C(=O)[C@H](Cc1ccc([N+](=O)[O-])cc1)NC(=O)[C@@H](NC(=O)[C@@H]1C=C2c3cccc4[nH]cc(c34)C[C@H]2N(C)C1)C(C)C)C(N)=O`, for which the outcome in the assay filed under Ovis aries [1] and in the assay filed under Ovis aries [2] was Active.
As for `CC(=O)N[C@@H](CCCCNC(=O)[C@@H](CCCCNC(=O)C1CCCN(C(=O)[C@H](Cc2ccc(F)cc2)NC(=O)[C@H](Cc2ccc([N+](=O)[O-])cc2)NC(=O)[C@@H]2C=C3c4cccc5[nH]cc(c45)C[C@H]3N(C)C2)C1)NC(C)=O)C(N)=O` (stereo not given in full), the outcome (in assay [4]; in assay [3]; in the assay filed under Ovis aries [2]) was Active.
As for `CC(=O)N[C@@H](CCCCNC(=O)[C@H](N)CCCCNC(=O)[C@@H]1CCCN1C(=O)[C@H](Cc1ccc([N+](=O)[O-])cc1)NC(=O)[C@@H](NC(=O)[C@@H]1C=C2c3cccc4[nH]cc(c34)C[C@H]2N(C)C1)C(C)C)C(N)=O`, the result in the assay filed under Ovis aries [1] was inactive. Besides, the result in the assay filed under Ovis aries [2] was Active.
For `CC(=O)N[C@@H](CCCCNC(=O)[C@@H](CCCCN)NC(=O)[C@@H]1CCCN1C(=O)[C@H](Cc1ccc([N+](=O)[O-])cc1)NC(=O)[C@@H](NC(=O)[C@@H]1C=C2c3cccc4[nH]cc(c34)C[C@H]2N(C)C1)C(C)C)C(N)=O`, the outcome in the assay filed under Ovis aries [2] was Active.
Take `CC(C)[C@H](NC(=O)[C@@H]1C=C2c3cccc4[nH]cc(c34)C[C@H]2N(C)C1)C(=O)N[C@@H](Cc1ccc([N+](=O)[O-])cc1)C(=O)N1CCC[C@H]1C(=O)NCCCCCC(=O)NCCCC[C@H](NC(=O)CCCC[C@H]1SC[C@H]2NC(=O)N[C@H]21)C(N)=O`: the equilibrium dissociation constant (Kd) in assay [5] amounted to 260 nM; in assay [6], 3200 nM; in assay [7], 7000 nM; in assay [8] it was 107 nM.
Turning to `CC(=O)N[C@@H](CCCCNC(=O)CCC(=O)NCCNC(=O)[C@@H]1CCCN1C(=O)[C@H](Cc1ccc([N+](=O)[O-])cc1)NC(=O)[C@@H](NC(=O)[C@@H]1C=C2c3cccc4[nH]cc(c34)C[C@H]2N(C)C1)C(C)C)C(N)=O`, the outcome in the assay listed under Ovis aries [2] was Active.

Values taken from ChEMBL document CHEMBL1671805, “Biotin ergopeptide probes for dopamine receptors” (J Med Chem, 2011).
